Measured values: ChEMBL document CHEMBL4480406, “Discovery of an SSTR2-Targeting Maytansinoid Conjugate (PEN-221) with Potent Activity in Vitro and in Vivo” (J Med Chem, 2019)
Activity calls are given as the source filed them. The rule behind the calls is not given here.

What was measured:
[1] = target: T1, Somatostatin receptor type 2 (Homo sapiens, UniProt P30874); test: Displacement of [125I]somatostatin from human SSTR2 expressed in CHO-K1 cell membranes after 240 mins
Summary of the method: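 Membranes from CHO-K1 cells stably expressing human SSTR2, prepared in modified HEPES pH 7.4. Nonspecific binding was defined with 1 µM somatostatin. Bound ligand was measured by filtration, 3 washes and counting. Six test concentrations were run, top 10 nM, in five-fold dilutions.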

[2] = test system: NCI-H524; test: Cytotoxicity in human NCI-H524 cells pre-incubated for 2 hrs followed by compound wash out and subsequently incubated for 70 hrs by Cell Titer Glo assay; assay type: functional, cell-based
Summary of the method: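 Cells were then spun, washed with fresh medium, resuspended and grown a further 70 h. Proliferation was read by CellTiter-Glo luminescence, and % inhibition calculated relative to vehicle. IC50 came from a four-parameter nonlinear fit.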

[3] = target: T1, Somatostatin receptor type 2; test: Binding affinity to human SSTR2 expressed in CHO-K1 cells assessed as induction of SSTR2 internalization after 4 hrs by chemiluminescent assay; assay type: cell-based
[4] = test system: NCI-H524; test: Cytotoxicity in human NCI-H524 cells pre-incubated for 2 hrs in presence of 100 uM octreotide followed by compound wash out and subsequently incubated for 70 hrs by Cell Titer Glo assay; assay type: functional, cell-based
Summary of the method: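 Octreotide receptor-blockade variant: NCI-H524 cells (5,000/well) were pretreated with octreotide acetate for 30 min, then given compound for 2 h in a ten-point three-fold series.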

[5] = Half life of the compound in phosphate buffer at 1 mM in presence of GSH by LC-MS/MS analysis; assay type: physicochemical; conditions: phosphate buffer with GSH
Summary of the method: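 Conjugate, added from a 1 mM methanol stock, was incubated in 5 mM GSH at 37 °C. Aliquots taken from 30 min to 6 h were quenched into N-ethyl maleimide in 1% ethanol, and remaining parent conjugate was measured by LC-MS/MS.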

[6] = Half life in Beagle dog at 0.1 mg/kg, iv; assay type: ADME, organism-based, Canis lupus familiaris; conditions: in vivo
[7] = Cmax in Beagle dog at 0.1 mg/kg, iv; assay type: ADME, organism-based, Canis lupus familiaris; parameters: dose 0.1 mg/kg, route intravenous; conditions: in vivo
[8] = AUC (0 to 6 hrs) in Beagle dog at 0.1 mg/kg, iv; assay type: ADME, organism-based, Canis lupus familiaris; parameters: dose 0.1 mg/kg, time < 6 hr, route intravenous; conditions: in vivo
[9] = Clearance in Beagle dog at 0.1 mg/kg, iv; assay type: ADME, organism-based, Canis lupus familiaris; conditions: in vivo
[10] = test system: NCI-H69; test: Antitumor activity against human NCI-H69 cells xenografted in CrTac:NCr-Foxn1nu mouse assessed as tumor regression at 2 mg/kg, iv measured up to 40 days; assay type: functional
Summary of the method: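 Female athymic nude mice were implanted subcutaneously in the right flank with 2.5 × 10^6 NCI-H69 cells (RPMI 1640/10% FBS culture) in media:Matrigel (1:1). At 150-250 mm3, mice were randomized into groups of 10. Compound in 10% propylene glycol in 5 mM citrate buffer (pH=4) was given by tail-vein i.v. injection on indicated days. Tumor volume was measured by calipers as (w2 × l)/2, reported as mean ± SEM.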

[11] = Toxicity in CrTac:NCr-Foxn1nu mouse xenografted with human NCI-H69 cells assessed as body weight loss at 2 mg/kg, iv measured up to 40 days; assay type: organism-based; conditions: in vivo, 960 h
[12] = target: Somatostatin receptor type 1 (Homo sapiens, UniProt P30872); test: Displacement of [125I]somatostatin from human SSTR1 expressed in CHO-K1 cell membranes after 120 mins
Somatostatin receptor type 1, sequence (P30872 whole entry): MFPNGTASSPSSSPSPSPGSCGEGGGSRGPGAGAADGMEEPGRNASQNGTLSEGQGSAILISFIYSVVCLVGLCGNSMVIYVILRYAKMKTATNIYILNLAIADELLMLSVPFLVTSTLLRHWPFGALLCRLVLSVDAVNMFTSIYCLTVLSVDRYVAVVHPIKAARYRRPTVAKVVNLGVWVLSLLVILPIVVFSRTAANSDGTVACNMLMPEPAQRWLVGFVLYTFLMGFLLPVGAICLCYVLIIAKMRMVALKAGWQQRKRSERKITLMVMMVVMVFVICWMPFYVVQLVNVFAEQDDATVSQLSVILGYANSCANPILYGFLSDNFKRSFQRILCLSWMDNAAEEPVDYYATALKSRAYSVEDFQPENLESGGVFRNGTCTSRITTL

[13] = target: Somatostatin receptor type 3 (Homo sapiens, UniProt P32745); test: Displacement of [125I]somatostatin from human SSTR3 expressed in CHO-K1 cell membranes after 120 mins
Somatostatin receptor type 3, sequence (P32745 whole entry): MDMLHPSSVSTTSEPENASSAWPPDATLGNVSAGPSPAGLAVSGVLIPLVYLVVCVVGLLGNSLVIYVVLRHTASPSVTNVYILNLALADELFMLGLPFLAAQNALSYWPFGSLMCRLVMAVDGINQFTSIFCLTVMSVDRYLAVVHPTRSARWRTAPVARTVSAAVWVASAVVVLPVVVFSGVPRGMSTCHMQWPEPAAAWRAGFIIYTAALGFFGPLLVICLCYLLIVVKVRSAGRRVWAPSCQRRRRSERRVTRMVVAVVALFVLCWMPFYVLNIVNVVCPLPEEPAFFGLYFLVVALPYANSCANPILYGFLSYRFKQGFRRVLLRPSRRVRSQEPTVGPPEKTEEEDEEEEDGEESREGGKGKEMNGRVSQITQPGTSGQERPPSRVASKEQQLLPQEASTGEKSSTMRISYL

[14] = target: Somatostatin receptor type 4 (Homo sapiens, UniProt P31391); test: Displacement of [125I]somatostatin from human SSTR4 expressed in CHO-K1 cell membranes after 120 mins
Somatostatin receptor type 4, sequence (P31391 whole entry): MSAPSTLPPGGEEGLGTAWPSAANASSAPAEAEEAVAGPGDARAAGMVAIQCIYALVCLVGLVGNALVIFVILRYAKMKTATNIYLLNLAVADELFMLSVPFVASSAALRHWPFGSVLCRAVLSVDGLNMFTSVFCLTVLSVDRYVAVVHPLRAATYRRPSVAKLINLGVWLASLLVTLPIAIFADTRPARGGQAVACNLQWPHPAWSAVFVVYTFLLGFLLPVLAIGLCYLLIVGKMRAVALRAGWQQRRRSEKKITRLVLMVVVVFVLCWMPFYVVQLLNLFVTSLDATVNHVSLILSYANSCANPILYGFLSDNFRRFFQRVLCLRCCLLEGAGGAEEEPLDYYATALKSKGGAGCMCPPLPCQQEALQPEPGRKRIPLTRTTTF

[15] = target: T2, Somatostatin receptor type 5 (Homo sapiens, UniProt P35346); test: Displacement of [125I]somatostatin from human SSTR5 expressed in CHO-K1 cell membranes after 120 mins
T2 sequence (P35346 whole entry): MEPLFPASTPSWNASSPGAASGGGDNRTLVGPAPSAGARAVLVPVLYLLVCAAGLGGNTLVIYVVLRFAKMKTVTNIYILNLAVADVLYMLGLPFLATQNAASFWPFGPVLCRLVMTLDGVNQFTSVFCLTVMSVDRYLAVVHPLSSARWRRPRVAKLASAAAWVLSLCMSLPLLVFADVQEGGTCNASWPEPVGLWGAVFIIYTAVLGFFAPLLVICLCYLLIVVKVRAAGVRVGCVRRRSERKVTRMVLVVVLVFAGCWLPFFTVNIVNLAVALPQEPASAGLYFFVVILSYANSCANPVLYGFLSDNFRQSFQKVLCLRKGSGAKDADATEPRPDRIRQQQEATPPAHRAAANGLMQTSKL

[16] = Apparent permeability from apical to basolateral side in human Caco2 cells; assay type: ADME, cell-based; conditions: Caco-2
[17] = Antitumor activity against human HCC33 cells xenografted in CrTac:NCr-Foxn1nu mouse assessed as tumor regression at 1 mg/kg, iv measured up to 16 days; assay type: functional
Summary of the method: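 Female athymic nude mice received subcutaneous right-flank implants in media:Matrigel (1:1): 2.5 × 10^6 HCC-33 cells (RPMI 1640/10% FBS) or 1 x 10^7 IMR-32 cells (EMEM/10% FBS). At 150-250 mm3, mice were randomized into groups of 10. Dosing was tail-vein i.v. on indicated days in 0.1% Solutol HS 15/5% mannitol/WFI. Caliper volume was (w2 × l)/2, reported as group mean ± SEM.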

[18] = test system: IMR-32; test: Antitumor activity against human IMR32 cells xenografted in CrTac:NCr-Foxn1nu mouse assessed as tumor regression at […], iv measured up to 20 days; assay type: functional
[19] = Drug uptake in tumor of CrTac:NCr-Foxn1nu mouse xenografted with human NCI-H69 cells assessed as DM1 level at 1 mg/kg, iv measured after 24 hrs by LC-MS/MS analysis relative to DM1 alone; assay type: ADME, organism-based, Neoplasm; conditions: in vivo
Summary of the method: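 NCI-H69 subcutaneous tumors of 250-600 mm3 in nude mice, groups of 3, dosed i.v. Free DM1 was given in 10% propylene glycol/WFI, conjugates in 10% propylene glycol/5 mM citrate pH 4. Tumors were excised at 24 h and homogenized 1:4 (w/v) in 0.1 M ammonium bicarbonate pH 8.0. Homogenate was reduced with TCEP in acetonitrile (15 min, 37 °C), capped with 0.2 M NEM (15 min, 37 °C), and DM1-NEM quantified by LC-MS/MS against standards in blank tumor homogenate. Values were normalized to DM1 dose.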

[20] = test system: NCI-H69; test: Antitumor activity against human NCI-H69 cells xenografted in CrTac:NCr-Foxn1nu mouse assessed as tumor regression at 1.3 mg/kg, iv measured up to 40 days; assay type: functional, organism-based
Summary of the method: (§1)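 Female athymic nude mice were implanted subcutaneously in the right flank with 2.5 × 10^6 NCI-H69 cells in medium/Matrigel 1:1. At 150-250 mm3, animals were randomized into groups of 10. Dosing was by tail-vein injection in 10% propylene glycol in 5 mM citrate pH 4 on the indicated days. Caliper volumes were calculated as (w2 × l)/2 and reported as mean ± SEM.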

[21] = target: T1, Somatostatin receptor type 2; test: Agonist activity at SSTR2 (unknown origin) assessed as effect on calcium flux incubated for 180 secs by FLIPR assay; assay type: functional
[22] = target: T1, Somatostatin receptor type 2; test: Antagonist activity at SSTR2 (unknown origin) assessed as effect on agonist-induced calcium flux incubated for 180 secs by FLIPR assay; assay type: functional
[23] = target: T2, Somatostatin receptor type 5; test: Agonist activity at SSTR5 (unknown origin) assessed as effect on calcium flux incubated for 180 secs by FLIPR assay; assay type: functional
[24] = target: T2, Somatostatin receptor type 5; test: Antagonist activity at SSTR5 (unknown origin) assessed as effect on agonist-induced calcium flux incubated for 180 secs by FLIPR assay; assay type: functional
[25] = test system: NCI-H69; test: Antitumor activity against human NCI-H69 cells xenografted in CrTac:NCr-Foxn1nu mouse assessed as tumor regression at 0.7 mg/kg, iv measured up to 20 days; assay type: functional, organism-based; summary of the method: as §1

T1 sequence (P30874 whole entry): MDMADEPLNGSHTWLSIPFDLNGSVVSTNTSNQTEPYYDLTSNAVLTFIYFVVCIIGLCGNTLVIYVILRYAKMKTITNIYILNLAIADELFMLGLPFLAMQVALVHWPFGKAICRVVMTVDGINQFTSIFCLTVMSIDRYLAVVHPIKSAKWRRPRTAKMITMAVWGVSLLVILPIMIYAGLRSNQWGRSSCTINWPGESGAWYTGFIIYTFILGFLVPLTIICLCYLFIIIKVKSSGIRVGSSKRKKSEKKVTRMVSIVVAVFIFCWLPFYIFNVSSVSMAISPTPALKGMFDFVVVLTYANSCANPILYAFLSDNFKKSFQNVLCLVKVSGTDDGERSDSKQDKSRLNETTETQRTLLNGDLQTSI

CO[C@H]1C(=O)[C@]2(C)[C@@H](OC)C[C@H]3OC[C@@]3(OC(C)=O)[C@H]2[C@H](OC(=O)c2ccccc2)[C@]2(O)C[C@H](OC(=O)[C@H](OC(=O)OCCSSC[C@H](NC(=O)[C@@H]3CSSC[C@H](NC(=O)[C@H](N)Cc4ccccc4)C(=O)N[C@@H](Cc4ccc(O)cc4)C(=O)N[C@H](Cc4c[nH]c5ccccc45)C(=O)N[C@@H](CCCCN)C(=O)N[C@@H]([C@@H](C)O)C(=O)N3)C(N)=O)[C@@H](NC(=O)OC(C)(C)C)c3ccccc3)C(C)=C1C2(C)C
Ki [1]: 0.97 nM
IC50 [2]: 7 nM
EC50 [3]: 11 nM
IC50 [4]: 14 nM

COc1cc2cc(c1Cl)N(C)C(=O)C[C@H](OC(=O)[C@H](C)N(C)C(=O)CCSSC[C@H](NC(=O)[C@@H]1CSSC[C@H](NC(=O)[C@H](N)Cc3ccccc3)C(=O)N[C@@H](Cc3ccc(O)cc3)C(=O)N[C@H](Cc3c[nH]c4ccccc34)C(=O)N[C@@H](CCCCN)C(=O)N[C@@H]([C@@H](C)O)C(=O)N1)C(N)=O)[C@@]1(C)O[C@H]1[C@H](C)[C@@H]1C[C@@](O)(NC(=O)O1)[C@H](OC)/C=C/C=C(\C)C2
Ki [1]: 0.022 nM
IC50 [2]: 10 nM
EC50 [3]: 1 nM
half-life at 1000 µM [5]: 0.167 h
half-life [6]: 2.33 h
Cmax [7]: 708 nM
AUC(0-t) at 6 h [8]: 0.47 µM·h
clearance [9]: 1.66 mL/min/kg
Activity [10]: 100%
Activity [11]: Non-Toxic
IC50 [4]: 910 nM
Kd [12]: 310 nM
Kd [13]: 19.8 nM
Kd [14]: 5480 nM
Kd [15]: 9.6 nM
Papp A→B [16]: 0.018 ×10⁻⁶ cm/s
Activity [17]: 100%
Activity [18]: 100%
Drug uptake [19]: Active
Activity [20]: Active
Activity [21]: Active
Activity [22]: Active
Activity [23]: Active
Activity [24]: Active

COc1cc2cc(c1Cl)N(C)C(=O)C[C@H](OC(=O)[C@H](C)N(C)C(=O)CCSSC(C)(C)[C@H](NC(=O)[C@@H]1CSSC[C@H](NC(=O)[C@H](N)Cc3ccccc3)C(=O)N[C@@H](Cc3ccc(O)cc3)C(=O)N[C@H](Cc3c[nH]c4ccccc34)C(=O)N[C@@H](CCCCN)C(=O)N[C@@H]([C@@H](C)O)C(=O)N1)C(N)=O)[C@@]1(C)O[C@H]1[C@H](C)[C@@H]1C[C@@](O)(NC(=O)O1)[C@H](OC)/C=C/C=C(\C)C2
Ki [1]: 0.015 nM
IC50 [2]: 8 nM
half-life at 1000 µM [5]: 0.947 h
half-life [6]: 1.38 h
Cmax [7]: 867 nM
AUC(0-t) at 6 h [8]: 0.769 µM·h
clearance [9]: 1.09 mL/min/kg
Activity [10]: 100%
Activity [11]: Non-Toxic
IC50 [4]: 1040 nM

COc1cc2cc(c1Cl)N(C)C(=O)C[C@H](OC(=O)[C@H](C)N(C)C(=O)CCSSCCCN[C@H](Cc1ccccc1)C(=O)N[C@H]1CSSC[C@@H](C(=O)N[C@@H](Cc3c[nH]c4ccccc34)C(N)=O)NC(=O)[C@H](C(C)C)NC(=O)[C@H](CCCCN)NC(=O)[C@@H](Cc3c[nH]c4ccccc34)NC(=O)[C@H](Cc3ccc(O)cc3)NC1=O)[C@@]1(C)O[C@H]1[C@H](C)[C@@H]1C[C@@](O)(NC(=O)O1)[C@H](OC)/C=C/C=C(\C)C2
Ki [1]: 0.19 nM
IC50 [2]: 22 nM
IC50 [4]: 115 nM
Drug uptake [19]: Active

COc1cc2cc(c1Cl)N(C)C(=O)C[C@H](OC(=O)[C@H](C)N(C)C(=O)CCSSC[C@H](NC(=O)[C@@H]1CSSC[C@H](NC(=O)[C@H](N)Cc3ccccc3)C(=O)N[C@@H](Cc3ccc(O)cc3)C(=O)N[C@H](Cc3c[nH]c4ccccc34)C(=O)N[C@@H](CCCCNC(=O)NCCCCCCN)C(=O)N[C@@H]([C@@H](C)O)C(=O)N1)C(N)=O)[C@@]1(C)O[C@H]1[C@H](C)[C@@H]1C[C@@](O)(NC(=O)O1)[C@H](OC)/C=C/C=C(\C)C2
Ki [1]: 3350 nM
IC50 [2]: 581 nM
IC50 [4]: 644 nM
Activity [25]: inactive

COc1cc2cc(c1Cl)N(C)C(=O)C[C@H](OC(=O)[C@H](C)N(C)C(=O)CCSSCCOc1ccc(C[C@@H](N)C(=O)N[C@H]3CSSC[C@@H](C(=O)N[C@H](C(=O)O)[C@@H](C)O)NC(=O)[C@H]([C@@H](C)O)NC(=O)[C@H](CCCCN)NC(=O)[C@@H](Cc4c[nH]c5ccccc45)NC(=O)[C@H](Cc4ccc(O)cc4)NC3=O)cc1)[C@@]1(C)O[C@H]1[C@H](C)[C@@H]1C[C@@](O)(NC(=O)O1)[C@H](OC)/C=C/C=C(\C)C2
Ki [1]: 0.015 nM
IC50 [2]: 15 nM
IC50 [4]: 198 nM
Drug uptake [19]: Active
